Laboratory results from ChEMBL document CHEMBL2010694, “Indolyl and dihydroindolyl N-glycinamides as potent and in vivo active NPY5 antagonists” (Bioorg Med Chem Lett, 2012).

Key:
Liver microsomes [1] = assay: Intrinsic clearance in human liver microsomes at 1 uM by LC/MS analysis; format: ADME, Microsome
Outline: (§1)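 Compound incubated with human or rat liver microsomes; reaction quenched with acetonitrile, centrifuged, and remaining drug in supernatant measured by LC/MS to estimate T1/2, from which intrinsic clearance was derived.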

Plasma = assay: Plasma concentration in Sprague-Dawley rat at 10 mg/kg, po by LC-MS/MS analysis; format: ADME, organism-based; parameters: dose 10 mg/kg, route oral; settings: in vivo
Outline: (§2)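 Male Sprague-Dawley rats (300–350 g), femoral artery cannulated; single 10 mg/kg oral dose in an appropriate vehicle, N = 3. Blood taken predose, 1, 2 and 4 h; brains then collected and stored at -80 °C. Equal portions of plasma or homogenized brain from the three rats pooled per time point, protein precipitated, quantified by LC/MS/MS.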

Liver microsomes [2] = assay: Intrinsic clearance in rat liver microsomes at 1 uM by LC/MS analysis; format: ADME, Microsome; outline: as §1
[3] = target: T1, Neuropeptide Y receptor type 5 (Homo sapiens, UniProt Q15761); assay: Displacement of [125I]peptide YY from human NPY5 receptor
T1 sequence (Q15761 whole entry): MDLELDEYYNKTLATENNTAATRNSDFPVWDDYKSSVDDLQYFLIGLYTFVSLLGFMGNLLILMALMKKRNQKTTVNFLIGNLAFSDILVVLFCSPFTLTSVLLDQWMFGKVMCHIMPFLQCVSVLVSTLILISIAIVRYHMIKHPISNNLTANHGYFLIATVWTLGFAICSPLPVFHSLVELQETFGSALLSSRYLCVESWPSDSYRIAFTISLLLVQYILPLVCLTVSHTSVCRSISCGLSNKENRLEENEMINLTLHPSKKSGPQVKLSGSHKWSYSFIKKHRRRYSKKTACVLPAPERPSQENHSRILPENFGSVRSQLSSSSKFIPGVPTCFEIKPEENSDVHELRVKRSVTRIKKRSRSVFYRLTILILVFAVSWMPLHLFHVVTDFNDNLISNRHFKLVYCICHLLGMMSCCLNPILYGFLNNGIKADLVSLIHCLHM

Brain = assay: Drug uptake in Sprague-Dawley rat brain at 10 mg/kg, po by LC-MS/MS analysis; format: ADME, organism-based; parameters: dose 10 mg/kg, route oral; settings: in vivo, read-out: Drug uptake; outline: as §2

SMILES	CLH (Liver microsomes [1])	concentration (Plasma)	CLH (Liver microsomes [2])	Ki [3]	concentration (Brain)
CC(C)S(=O)(=O)NC[C@H]1CC[C@H](NC(=O)Cc2cn(C)c3ccccc23)CC1	1.2 L/min	296 nM	22 mL/min	2 nM	17 nM
CC(C)S(=O)(=O)NC[C@H]1CC[C@H](NC(=O)CN2CCc3cc(F)ccc32)CC1	1.4 L/min	2680 nM	21 mL/min	4 nM	117 nM
CC(C)S(=O)(=O)NC[C@H]1CC[C@H](NC(=O)CN2C(=O)CCc3cc(Cl)ccc32)CC1	0.8 L/min	877 nM	40 mL/min	–	17 nM
CC(C)S(=O)(=O)NC[C@H]1CC[C@H](NC(=O)Cn2ccc3cc(C#N)ccc32)CC1	0.4 L/min	769 nM	8.7 mL/min	5.6 nM	43 nM
Cc1ccc2c(c1)CCN2CC(=O)N[C@H]1CC[C@H](CNS(=O)(=O)C(C)C)CC1	3.1 L/min	6140 nM	54 mL/min	3.5 nM	477 nM
CC(C)S(=O)(=O)NC[C@H]1CC[C@H](NC(=O)Cn2ccc3cc(F)ccc32)CC1	0.6 L/min	1300 nM	11 mL/min	2.2 nM	100 nM
CC(C)S(=O)(=O)NC[C@H]1CC[C@H](NC(=O)Cn2c(=O)oc3ccccc32)CC1	0.5 L/min	1640 nM	1.9 mL/min	10 nM	19 nM
CC(C)S(=O)(=O)NC[C@H]1CC[C@H](NC(=O)CN2CCOc3cc(Cl)ccc32)CC1	2.9 L/min	428 nM	35 mL/min	–	–
Cc1cc2ccccc2n1CC(=O)N[C@H]1CC[C@H](CNS(=O)(=O)C(C)C)CC1	1.1 L/min	242 nM	49 mL/min	8.9 nM	49 nM
CC(C)S(=O)(=O)NC[C@H]1CC[C@H](NC(=O)CN2CCCc3cc(Cl)ccc32)CC1	2.8 L/min	498 nM	36 mL/min	–	88 nM
CC(C)S(=O)(=O)NC[C@H]1CC[C@H](NC(=O)Cc2c[nH]c3ccccc23)CC1	0.5 L/min	2560 nM	3.4 mL/min	12 nM	54 nM
CC(C)S(=O)(=O)NC[C@H]1CC[C@H](NC(=O)CN2C(=O)COc3cc(Cl)ccc32)CC1	0.5 L/min	480 nM	15 mL/min	–	–

The remaining lines, values ahead:

CLH (Liver microsomes [1])	concentration (Plasma)	CLH (Liver microsomes [2])	Ki [3]	concentration (Brain)	SMILES
14 L/min	417 nM	205 mL/min	1.1 nM	50 nM	CC(C)S(=O)(=O)NC[C@H]1CC[C@H](NC(=O)CN2CC(C)(C)c3cc(Cl)ccc32)CC1
–	–	–	1.7 nM	–	CC(C)S(=O)(=O)NC[C@H]1CC[C@H](NC(=O)Cn2ccc3c(Cl)cccc32)CC1
5.8 L/min	24 nM	7.1 mL/min	1.8 nM	7 nM	CC(C)S(=O)(=O)NC[C@H]1CC[C@H](NC(=O)CCN2CCc3ccccc32)CC1
–	–	–	0.9 nM	–	CC(C)S(=O)(=O)NC[C@H]1CC[C@H](NC(=O)Cn2ccc3cccc(Cl)c32)CC1
1 L/min	870 nM	12 mL/min	0.9 nM	11 nM	CC(C)S(=O)(=O)NC[C@H]1CC[C@H](NC(=O)Cn2c(=O)sc3cc(Cl)ccc32)CC1
2.6 L/min	157 nM	37 mL/min	1 nM	134 nM	CC(C)S(=O)(=O)NC[C@H]1CC[C@H](NC(=O)Cn2ccc3ccc(Cl)cc32)CC1
–	–	–	1.2 nM	–	CC(C)S(=O)(=O)NC[C@H]1CC[C@H](NC(=O)Cn2ccc3ccc(F)cc32)CC1
1 L/min	460 nM	27 mL/min	1.5 nM	81 nM	CC(C)S(=O)(=O)NC[C@H]1CC[C@H](NC(=O)Cn2ccc3ccccc32)CC1
4.5 L/min	1520 nM	39 mL/min	1.5 nM	105 nM	CC(C)S(=O)(=O)NC[C@H]1CC[C@H](NC(=O)CN2CCc3c2ccc(F)c3F)CC1
2.5 L/min	2080 nM	28 mL/min	0.9 nM	328 nM	CC(C)S(=O)(=O)NC[C@H]1CC[C@H](NC(=O)Cn2ccc3cc(F)c(F)cc32)CC1
